Not all results are given here.
HKDC1 act: HKDC1 hexokinase activators, primary screen, biochemical, fluorescence, uHTS. Q2TB90. recombinant HKDC1, G6PDH/diaphorase resazurin fluorescence; stronger effect = lower value. activity change, negative = activation, % at 20 µM. hit rate 0.056% among 340,000;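 active = activation of 40% or more at 20 µM, a change of -40% or lower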
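Signal: coupled resazurin-to-resorufin fluorescence, Ex 525/Em 613 nm. Test system: in-house human HKDC1 enzyme, G6PDH and diaphorase coupling enzymes. Quantity: HKDC1 5 µg/mL. Timing: 90 min reaction at room temperature, dark.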
Numbers without * were called inactive.

SMILES	HKDC1 act
COc1ccc(OC)c(N2C(=O)/C(=C/c3ccco3)C(=O)NC2=S)c1	82.3
CC(=NNC(=S)N1CC2CCC(CC2)C1)c1nccs1	-43.2*
COc1ccc(/C=C2\C(=O)NC(=S)N(C)C2=O)cc1C	36.4
CCOC(=O)c1c(-n2c(C)cc(C=C3C(=O)NC(=S)NC3=O)c2C)sc2c1CCCC2	58.6
N#CC1=C(N)Oc2c(c(=O)sc3ccccc23)C1c1ccncc1 (configuration not stated)	-57.7*
CCN(CC)CCCNC(=O)c1c(O)c2ccccc2n(Cc2ccccc2)c1=O	83.3
O=C(O)CC1OCC=C2CN3CCC45C6=CC(=O)C(=O)C([N+](=O)[O-])=C6NC4C1C2CC35 (configuration not stated)	42.5
O=c1[nH]c(O)c(/C=C2/C=CC(c3cc(Cl)ccc3Cl)=N2)c(=O)[nH]1	40.4
O=c1nc(/C=C/c2ccc(Cl)cc2Cl)cc(C(F)(F)F)[nH]1	35.1
Cc1cc(O)c2c(c1)C(=O)C13C(=C2O)C(=O)[C@H]2[C@@H](O)[C@@H]1[C@H]1[C@H](O)[C@@H]3C(=O)C3=C(O)c4c(O)cc(C)cc4C(=O)C312 (some centres not stated)	67.4

Screening data (PubChem)
